In publication PMC6980386 (Traffic (Copenhagen, Denmark), 2019):

How the values were obtained:
FL huCD4 Q15A;P20A = FL huCD4 Q15A;P20A (Homo sapiens, UniProt P01730, P20A/Q15A); experiment: CADA down-modulation of cellular huCD4; assay type: cell-based; details: HEK293T, 48h
Procedure, shortened: (§1)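 HEK293T cells, seeded overnight in DMEM with 10% serum, 1 mM sodium pyruvate and 0.075% NaHCO₃, were lipofected with full-length human CD4 (WT or mutant). Test compound in DMSO was added 6 h post-transfection as 1:5 serial dilutions (50–0.016 μM) for 48 h. Surface CD4 was stained with FITC/APC anti-CD4 (SK3) and read by flow cytometry. IC50 is 50% of the untreated signal, from four-parameter fits of ≥3 replicate experiments. FC is mutant/WT mean IC50.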

FL huCD4 K26E = FL huCD4 K26E (Homo sapiens, UniProt P01730, K26E); experiment: CADA down-modulation of cellular huCD4; assay type: cell-based; details: HEK293T, 48h
Procedure, shortened: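 Transient transfection of HEK293T cells (Lipofectamine), seeded the night before. Test compound added 6 h post-transfection as a serial 1:5 dilution from 50 to 0.016 μM, then 48 h culture. Surface CD4 stained with FITC- or APC-labelled anti-human CD4 (clone SK3) and read by flow cytometry. IC50 is the concentration reducing signal to 50% of untreated control, interpolated from four-parameter curves (≥3 replicate experiments; 95% CI).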

FL huCD4 A21V = FL huCD4 A21V (Homo sapiens, UniProt P01730, A21V); experiment: CADA down-modulation of cellular huCD4; assay type: cell-based
Procedure, shortened: as §1

huCD4_1–32-YFP WT = huCD4_1–32-YFP WT (Homo sapiens, UniProt P01730); experiment: CADA inhibition of huCD4_1–32-YFP secretion; assay type: cell-based
Procedure, shortened: (§2)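 HEK293T cells were grown in DMEM with 10% FBS and 10 mM HEPES, seeded and left to adhere overnight, then transiently transfected with plasmid by Lipofectamine. Test compound was added 6 h after transfection as a 1:5 serial dilution (50 to 0.016 μM) for 48 h. Secreted YFP in the supernatant was captured on GFP-Trap magnetic beads for 1 h, washed with PBS and measured by flow cytometry. IC50 is the concentration that halves the signal relative to the untreated control, taken from a four-parameter fit of at least three replicate experiments. FC is the mutant mean IC50 divided by the WT mean IC50.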

sortilin = details: second substrate, proteomic study; cited from earlier work
huCD4_1–32-YFP V29A = huCD4_1–32-YFP V29A (Homo sapiens, UniProt P01730, V29A); experiment: CADA inhibition of huCD4_1–32-YFP secretion; assay type: cell-based; details: + less, − more sensitive to CADA
Procedure, shortened: as §2

FL huCD4 A22V = FL huCD4 A22V (Homo sapiens, UniProt P01730, A22V); experiment: CADA down-modulation of cellular huCD4; assay type: cell-based
Procedure, shortened: as §1

huCD4_1–32-YFP L19A = huCD4_1–32-YFP L19A (Homo sapiens, UniProt P01730, L19A); experiment: CADA inhibition of huCD4_1–32-YFP secretion; assay type: cell-based
Procedure, shortened: as §2

FL huCD4 Q24A = FL huCD4 Q24A (Homo sapiens, UniProt P01730, Q24A); experiment: CADA down-modulation of cellular huCD4; assay type: cell-based
Procedure, shortened: as §1

FL huCD4 N2A = FL huCD4 N2A (Homo sapiens, UniProt P01730, N2A); experiment: CADA down-modulation of cellular huCD4; assay type: cell-based
Procedure, shortened: as §1

FL huCD4 L10A = FL huCD4 L10A (Homo sapiens, UniProt P01730, L10A); experiment: CADA down-modulation of cellular huCD4; assay type: cell-based
Procedure, shortened: as §1

FL huCD4 V13A = FL huCD4 V13A (Homo sapiens, UniProt P01730, V13A); experiment: CADA down-modulation of cellular huCD4; assay type: cell-based
Procedure, shortened: as §1

FL huCD4 A17V = FL huCD4 A17V (Homo sapiens, UniProt P01730, A17V); experiment: CADA down-modulation of cellular huCD4; assay type: cell-based
Procedure, shortened: as §1

FL huCD4 F7A = FL huCD4 F7A (Homo sapiens, UniProt P01730, F7A); experiment: CADA down-modulation of cellular huCD4; assay type: cell-based
Procedure, shortened: as §1

[1] = target: truncated huCD4 D1D2 K27A (Homo sapiens, UniProt P01730, K27A); experiment: Cell-free in vitro translation and translocation; assay type: biochemical; details: 15 μM CADA
Procedure, shortened: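 Proteinase K protection 30 min on ice, quenched with PMSF. Pellets washed in low-salt buffer (HEPES pH 7.6), then SDS-PAGE and phosphor imaging. Translocation normalised to untreated WT. Two to five independent experiments; Welch's t test.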

huCD4_1–32-YFP L18A = huCD4_1–32-YFP L18A (Homo sapiens, UniProt P01730, L18A); experiment: CADA inhibition of huCD4_1–32-YFP secretion; assay type: cell-based
Procedure, shortened: as §2

FL huCD4 G31A = FL huCD4 G31A (Homo sapiens, UniProt P01730, G31A); experiment: CADA down-modulation of cellular huCD4; assay type: cell-based
Procedure, shortened: as §1

FL huCD4 R8K = FL huCD4 R8K (Homo sapiens, UniProt P01730, R8K); experiment: CADA down-modulation of cellular huCD4; assay type: cell-based; details: HEK293T, 48h
Procedure, shortened: as §1

bovine pre-prolactin = details: cited from earlier work
huCD4_1–32-YFP R3A = huCD4_1–32-YFP R3A (Homo sapiens, UniProt P01730, R3A); experiment: CADA inhibition of huCD4_1–32-YFP secretion; assay type: cell-based
Procedure, shortened: as §2

huCD4_1–32-YFP V13A = huCD4_1–32-YFP V13A (Homo sapiens, UniProt P01730, V13A); experiment: CADA inhibition of huCD4_1–32-YFP secretion; assay type: cell-based
Procedure, shortened: as §2

FL huCD4 Q15A = FL huCD4 Q15A (Homo sapiens, UniProt P01730, Q15A); experiment: CADA down-modulation of cellular huCD4; assay type: cell-based
Procedure, shortened: as §1

FL huCD4 K32A = FL huCD4 K32A (Homo sapiens, UniProt P01730, K32A); experiment: CADA down-modulation of cellular huCD4; assay type: cell-based; details: read-out: Cellular huCD4 IC50 (μM) Mean, HEK293T, CADA 48h
Procedure, shortened: as §1

FL huCD4 L12A = FL huCD4 L12A (Homo sapiens, UniProt P01730, L12A); experiment: CADA down-modulation of cellular huCD4; assay type: cell-based
Procedure, shortened: as §1

[2] = + less, − more sensitive to CADA
[3] = read-out: Cellular huCD4 IC50 (μM) Mean, HEK293T, CADA 48h
[4] = read-out: Secreted YFP IC50 (μM) Mean, HEK293T, CADA 48h

## C=C1CN(S(=O)(=O)c2ccc(C)cc2)CCCN(Cc2ccccc2)CCCN(S(=O)(=O)c2ccc(C)cc2)C1 [CADA, Cyclotriazadisulfonamide]
FL huCD4 Q15A;P20A
  sensitivity to CADA: no longer responded to CADA
FL huCD4 K26E
  sensitivity to CADA: copied the alanine substitution phenotypes
FL huCD4 A21V; [2]
  Cellular huCD4 FC (fold change of mean IC50 relative to WT): +1.6
FL huCD4 A21V; [3]
  IC50: 0.87 µM
huCD4_1–32-YFP WT; [2]
  Secreted YFP FC (fold change of mean IC50 relative to WT): 1.00
huCD4_1–32-YFP WT; [4]
  IC50: 1.27 µM
sortilin
  susceptibility of sortilin to CADA: lower susceptibility to the compound as compared to huCD4
huCD4_1–32-YFP V29A
  Secreted YFP FC (fold change of mean IC50 relative to WT): −1.1
FL huCD4 A22V; [2]
  Cellular huCD4 FC (fold change of mean IC50 relative to WT): +1.5
FL huCD4 A22V; [3]
  IC50: 0.79 µM
huCD4_1–32-YFP L19A; [2]
  Secreted YFP FC (fold change of mean IC50 relative to WT): +3.6
huCD4_1–32-YFP L19A; [4]
  IC50: 4.57 µM
FL huCD4 Q24A; [2]
  Cellular huCD4 FC (fold change of mean IC50 relative to WT): +2.3
FL huCD4 Q24A; [3]
  IC50: 1.22 µM
FL huCD4 N2A; [2]
  Cellular huCD4 FC (fold change of mean IC50 relative to WT): +1.4
FL huCD4 N2A; [3]
  IC50: 0.73 µM
FL huCD4 L10A; [2]
  Cellular huCD4 FC (fold change of mean IC50 relative to WT): −2.7
FL huCD4 L10A; [3]
  IC50: 0.2 µM
FL huCD4 V13A; [2]
  Cellular huCD4 FC (fold change of mean IC50 relative to WT): −3.9
FL huCD4 V13A; [3]
  IC50: 0.14 µM
FL huCD4 A17V; [2]
  Cellular huCD4 FC (fold change of mean IC50 relative to WT): +2.5
FL huCD4 A17V; [3]
  IC50: 1.33 µM
FL huCD4 F7A; [2]
  Cellular huCD4 FC (fold change of mean IC50 relative to WT): −4.2
FL huCD4 F7A; [3]
  IC50: 0.13 µM
[1]
  sensitivity of translocation towards CADA compared to WT: significantly reduced sensitivity to CADA
huCD4_1–32-YFP L18A; [2]
  Secreted YFP FC (fold change of mean IC50 relative to WT): −1.9
huCD4_1–32-YFP L18A; [4]
  IC50: 0.67 µM
FL huCD4 G31A; [2]
  Cellular huCD4 FC (fold change of mean IC50 relative to WT): +1.3
FL huCD4 G31A; [3]
  IC50: 0.72 µM
FL huCD4 R8K
  sensitivity to CADA: restored full sensitivity to CADA
Bovine pre-prolactin
  sensitivity of bovine pre-prolactin to CADA: completely resistant to CADA
huCD4_1–32-YFP R3A; [2]
  Secreted YFP FC (fold change of mean IC50 relative to WT): +1.6
huCD4_1–32-YFP R3A; [4]
  IC50: 1.99 µM
huCD4_1–32-YFP V13A; [2]
  Secreted YFP FC (fold change of mean IC50 relative to WT): −2.8
huCD4_1–32-YFP V13A; [4]
  IC50: 0.46 µM
FL huCD4 Q15A; [2]
  Cellular huCD4 FC (fold change of mean IC50 relative to WT): >+93
FL huCD4 Q15A; [3]
  IC50: > 50 µM
FL huCD4 K32A
  IC50: 1.42 µM
FL huCD4 L12A
  enhanced CADA sensitivity relative to WT: 8 fold
FL huCD4 L12A; [2]
  Cellular huCD4 FC (fold change of mean IC50 relative to WT): −7.7
FL huCD4 L12A; [3]
  IC50: 0.07 µM
